Results published in ChEMBL document CHEMBL3817728, “Synthesis, Evaluation, and Mechanism Study of Novel Indole-Chalcone Derivatives Exerting Effective Antitumor Activity Through Microtubule Destabilization in Vitro and in Vivo” (J Med Chem, 2016).
Calls of active or inactive are those of the source. The calls are words filed in the database; no cut-off is given here.

What was measured:
A549 [1] = test: Induction of apoptosis in human A549 cells assessed as late apoptotic cells at 10 nM after 48 hrs by annexin V-FITC/propidium iodide staining-based flow cytometric method (reference value: 0.01%); format: functional
HCT-8 = test: Resistance index, ratio of IC50 for human HCT8/VCT cells to IC50 for human HCT8 cells; format: functional
A549 [2] = test: Induction of apoptosis in human A549 cells assessed as necrotic cells at 3 nM after 48 hrs by annexin V-FITC/propidium iodide staining-based flow cytometric method (reference value: 0.01%); format: functional
Outline: (§1)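 A549 cells exposed 24 h or 48 h at indicated concentrations, then trypsinized, harvested and stained with Annexin V-FITC and PI; flow cytometry quadrants scored as necrotic (upper left), late apoptotic (upper right), live (bottom left) and early apoptotic (bottom right). Five independent experiments, representative shown.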

A549 [3] = test: Disruption of microtubule network in human A549 cells assessed as multipolarization of spindle at 10 nM after 24 hrs by Hoechst 33342 staining-based laser scanning confocal microscopic analysis; format: cell-based
Outline: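 A549 cells plated in confocal dishes and incubated with compound for 24 h. Cells were then fixed and stained, and microtubule and spindle organization was imaged by laser confocal microscopy. Experiments done five times; representative results shown.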

A549 [4] = test: Induction of apoptosis in human A549 cells assessed as late apoptotic cells at 3 nM after 24 hrs by annexin V-FITC/propidium iodide staining-based flow cytometric method (reference value: 0.01%); format: functional
A2780 = test: Cytotoxicity against human A2780 cells assessed as cell viability after 48 hrs by MTT assay; format: functional, cell-based; details: A2780, 48 h
Outline: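 Cancer cell lines treated with compound for 48 h, and viability read by MTT assay. IC50 given as mean ± SD from at least three independent experiments.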

A549 [5] = test: Disruption of mitochondrial membrane potential in human A549 cells assessed as green fluorescence intensity at 1 nM after 24 hrs by JC1 staining-based flow cytometric method (reference value: 0.02%); format: functional
A549 [6] = test: Cell cycle arrest in human A549 cells assessed as accumulation at sub-G1 phase at 3 to 10 nM after 24 to 72 hrs by propidium iodide staining-based flow cytometric analysis; format: functional
Outline: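 A549 cells exposed to compound for 24, 48 or 72 h, then trypsinized and harvested. DNA stained with propidium iodide and analyzed by flow cytometry. Percentage of cells in each cell-cycle phase was quantified from the DNA histograms, with sub-G1 taken as the hypodiploid peak. Performed at least three times; representative experiments shown.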

A549 [7] = test: Induction of apoptosis in human A549 cells assessed as necrotic cells at 1 nM after 48 hrs by annexin V-FITC/propidium iodide staining-based flow cytometric method (reference value: 0.01%); format: functional
A549 [8] = test: Induction of apoptosis in human A549 cells assessed as viable cells at 1 nM after 24 hrs by annexin V-FITC/propidium iodide staining-based flow cytometric method (reference value: 98.9%); format: functional; details: A549, 24 h, read-out: Activity; outline: as §1

COc1ccc2c(/C=C(\C)C(=O)c3cc(OC)c(OC)c(OC)c3)c[nH]c2c1
Activity (A549 [1]): 70.2%
Ratio IC50 (HCT-8): 0.42
Activity (A549 [2]): 2.69%
Activity (A549 [3]): Active
Activity (A549 [4]): 3.56%
IC50 (A2780): 8 nM
Activity (A549 [5]): 1.78%
Activity (A549 [6]): Active
Activity (A549 [7]): 1.52%
viability at 0.001 µM (A549 [8]): 83.7%
